Converted amounts (≈) assume the structure as drawn.
Assays:
[1] = tested on: VEGF, MMP-9 and NF-κB expression in HepG2 cells; assay: Western blot analysis of VEGF, MMP-9 and NF-κB; assay type: cell-based, human; conditions: 6.25 μg/mL, P < 0.05
[2] = tested on: human umbilical vein endothelial cells (HUVEC); assay: MTT cell proliferation inhibition, HUVEC; assay type: cell-based; conditions: 72 h
Method in brief: (§1)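 HepG2 (passage 4–7), HUVEC and WRL68 cells (1 × 10^4) were exposed to test compound for 72 h, with 1% DMSO as negative control. Then 20 µL MTT (5 mg/mL in PBS) was added for 5 h at 37°C, 5% CO2. Absorbance was read at 570 nm against 630 nm reference, and viability expressed as percent of untreated cells. Triplicates were run and the experiment repeated three times.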

[3] = tested on: chick chorioallantoic membrane neovascularization; assay: Chorioallantoic membrane; assay type: in vivo, chicken; conditions: 24 h, 6.25 and 12.5 μg/mL (Figure 3 legend)
Method in brief: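 On fertilized eggs incubated from day 5 at 37°C in constant humidity, 5 mL albumin was aspirated and the eggs laid horizontally to detach the CAM. Test compound in 1.2% agarose disks went onto the CAM through a shell window, with agarose-only disks as negative control. The window was taped and eggs incubated 24 h. Vessels were counted from dissecting-microscope photographs as mean count per CAM.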

HepG2 cells = assay: MTT cell proliferation inhibition, HepG2; assay type: cell-based; conditions: Homo sapiens, HepG2, 72 h, read-out: IC50±SD
Method in brief: as §1

HUVECs tube formation = assay: Endothelial cell tube formation assay; assay type: cell-based, human
Method in brief: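 HUVECs grown in ECM-2 were trypsinized and resuspended in basal medium with 0.1% BSA. 5 × 10^4 cells were seeded onto tube-formation matrix plates with test compound or suramin as positive control, for 4–6 h at 37°C, 5% CO2. After HBSS washes, tube junctions were counted at ×4 and expressed as percentage inhibition.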

[4] = tested on: angiogenesis-related proteins of HepG2 cells; assay: Human cytokine; assay type: cell-based; conditions: HepG2, 6.25 μg/mL, cytokine array
Method in brief: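 HepG2 cells were exposed to 6.25 µg/mL test compound. Samples with a biotinylated detection-antibody cocktail were bound to a membrane antibody array of angiogenesis proteins carrying duplicate spots. Detection used streptavidin-HRP chemiluminescence on X-ray film with densitometry. Values are fold change versus untreated cultures.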

HepG2 cells migration = assay: Cell migration; assay type: cell-based, human; conditions: HepG2, 6.25, 12.5, 25 μg/mL, up to 96 h; untreated closed after 96 h
Method in brief: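 Confluent HepG2 monolayers were scratched and exposed to 6.25, 12.5 or 25 µg/mL test compound, with images taken at 0, 12, 24, 30, 48, 54, 72, 78 and 96 h. Gap distances were measured by inverted microscopy (×20), using ten fields per treatment and at least 10 readings per field. Cell-free area gave percentage wound closure.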

WRL68 cells = assay: MTT cell proliferation inhibition, WRL68; assay type: cell-based; conditions: Homo sapiens, WRL68, 72 h, read-out: IC50±SD
Method in brief: as §1

[5] = tested on: microvessel outgrowth from rat aortic rings; assay: Ex vivo rat aortic ring assay; conditions: 12.5 μg/mL, day 5, not significantly different from suramin
Method in brief: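 Thoracic aortas from 10–12-week male Sprague Dawley rats were rinsed in HBSS with 2.5 µg/mL amphotericin B, cleaned and cut into 1 mm rings. Rings were embedded in fibrinogen (3 mg/mL)/thrombin gel in serum-free M199 with aprotinin, then fed M199 with 20% HIFCS and additives at 37°C, 5% CO2. Test compound ran 1.56–12.5 µg/mL, suramin positive, 1% DMSO negative. Day-5 sprouting area was measured (×4) in three experiments, six replicates each, as mean ± SD.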

[6] = Homo sapiens, HUVEC, read-out: inhibition of endothelial tube formation

| SMILES | Matrix metalloproteinase-9 (MMP-9) expression [1] | NF-κB expression [1] | VEGF expression [1] | IC50 ([2]; Homo sapiens, read-out: IC50±SD, HUVEC, MTT, 72 h) [µg/mL] | IC50±SD ([2]; MTT) [µg/mL] | effect on CAM vasculature [3] | IC50 (HepG2 cells) [µg/mL] | effect on endothelial tube network (HUVECs tube formation; HUVECs, 3.125 μg/mL) | inhibition at 12.5 µg/mL (HUVECs tube formation; [6]) [%] | MMP expression [4] | VEGF expression [4] | angiogenin expression [4] | angiopoietin expression [4] | endostatin expression [4] | thrombospondin expression [4] | scratch wound closure (HepG2 cells migration) | IC50 (WRL68 cells) [µg/mL] | inhibition of neovascularization [5] | inhibition at 100 µg/mL (HUVECs tube formation; [6]) [%] |
| --- | --- | --- | --- | --- | --- | --- | --- | --- | --- | --- | --- | --- | --- | --- | --- | --- | --- | --- | --- |
| C/C1=C\CC(C)(C)/C=C/C(=O)/C(C)=C/CC1 [ZER, zerumbone] | downregulation | downregulation | downregulation | > 50 | 62.0 ± 1.3 (≈ 284 µM) | vascular regression | 6.2 ± 0.7 (≈ 28.4 µM) | reduced the intensity of network structures and caused the formation of incomplete and broken tubules | 89 | inhibited expression | inhibited expression | inhibited expression | inhibited expression | increasing expression | increasing expression | not scratch closure | 150 ± 0.4 (≈ 687 µM) | almost complete inhibition | – |
| Cc1ccc(C(=O)Nc2ccc(S(=O)(=O)O)c3cc(S(=O)(=O)O)cc(S(=O)(=O)O)c23)cc1NC(=O)c1cccc(NC(=O)Nc2cccc(C(=O)Nc3cc(C(=O)Nc4ccc(S(=O)(=O)O)c5cc(S(=O)(=O)O)cc(S(=O)(=O)O)c45)ccc3C)c2)c1 [Suramin, reference compound] | – | – | – | – | – | – | – | – | – | – | – | – | – | – | – | – | – | – | 96 |

— publication PMC5822492 (Pharmacognosy Magazine, 2018)
